Test results: ChEMBL document CHEMBL2040809, “Synthesis and biological activity evaluation of cytidine-5'-deoxy-5-fluoro-N-[(alkoxy/aryloxy)] carbonyl-cyclic 2',3'-carbonates” (Eur J Med Chem, 2012)
≈ marks a conversion by molar mass, not a printed value.

What was measured:
Salmonella typhimurium [1] = assay: Mutagenic activity in Salmonella typhimurium TA102 at 0.312 to 5 mg/plate measured after incubation of upside down for 48 hrs in absence of liver S9 mixture; type: toxicity, organism-based; conditions: salmonella enterica subsp. enterica serovar typhimurium
Outline: (§1)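 Plate incorporation trial (Trial I) with histidine-dependent auxotrophs. Revertant colonies are counted against the concurrent vehicle control. Each dose and each control, including negative, vehicle and positive reference mutagens, run in triplicate plates.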

Salmonella typhimurium [2] = assay: Mutagenic activity in Salmonella typhimurium TA98 at 0.312 to 5 mg/plate preincubated for 20 mins before addition in presence of liver S9 mixture; type: toxicity, organism-based; conditions: salmonella enterica subsp. enterica serovar typhimurium
Outline: (§2)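 Pre-incubation trial (Trial II) with histidine-dependent auxotrophs. Test solution is pre-incubated with bacterial suspension and S9 mix (10% v/v) or substitution buffer before plating on selective agar. Revertant colonies are counted against the concurrent vehicle control. Triplicate plates per dose and per control (negative, vehicle, positive reference mutagens).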

Salmonella typhimurium [3] = assay: Mutagenic activity in Salmonella typhimurium TA100 at 0.312 to 5 mg/plate measured after incubation of upside down for 48 hrs in presence of liver S9 mixture; type: toxicity, organism-based; conditions: salmonella enterica subsp. enterica serovar typhimurium, s9, 48 h; outline: as §1
Salmonella typhimurium [4] = assay: Mutagenic activity in Salmonella typhimurium TA100 at 0.312 to 5 mg/plate preincubated for 20 mins before addition in absence of liver S9 mixture; type: toxicity, organism-based; conditions: salmonella enterica subsp. enterica serovar typhimurium; outline: as §2
Salmonella typhimurium [5] = assay: Mutagenic activity in Salmonella typhimurium TA98 at 0.312 to 5 mg/plate measured after incubation of upside down for 48 hrs in presence of liver S9 mixture; type: toxicity, organism-based; conditions: salmonella enterica subsp. enterica serovar typhimurium, s9, 48 h; outline: as §1
NCI-H69 = assay: Cytotoxicity against human NCI-H69 cells after 3 days MTT assay; type: functional, cell-based; conditions: NCI-H69, 72 h
Outline: (§3)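 Cells held as monolayers in DMEM with 10% supplement. Seeded in 96-well plates on day 0 at densities set by doubling time: 1 × 10⁴/mL for HeLa and NCI-69, 2 × 10⁴/mL for MCF-7, 3 × 10⁴/mL for PZ-HPV-7. Five dilutions (10⁻⁸–5 × 10⁻⁶ mol/l), freshly prepared, added for 72 h. Growth read by MTT (succinate dehydrogenase activity); IC50 derived.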

MCF7 = assay: Cytotoxicity against human MCF7 cells after 3 days MTT assay; type: functional, cell-based; conditions: MCF7, 72 h; outline: as §3
Salmonella typhimurium [6] = assay: Mutagenic activity in Salmonella typhimurium TA100 at 0.312 to 5 mg/plate measured after incubation of upside down for 48 hrs in absence of liver S9 mixture; type: toxicity, organism-based; conditions: salmonella enterica subsp. enterica serovar typhimurium; outline: as §1
Salmonella typhimurium [7] = assay: Mutagenic activity in Salmonella typhimurium TA102 at 0.312 to 5 mg/plate preincubated for 20 mins before addition in presence of liver S9 mixture; type: toxicity, organism-based; conditions: salmonella enterica subsp. enterica serovar typhimurium; outline: as §2
Salmonella typhimurium [8] = assay: Mutagenic activity in Salmonella typhimurium TA1535 at 0.312 to 5 mg/plate preincubated for 20 mins before addition in presence of liver S9 mixture; type: toxicity, organism-based; conditions: salmonella enterica subsp. enterica serovar typhimurium; outline: as §2
Salmonella typhimurium [9] = assay: Mutagenic activity in Salmonella typhimurium TA102 at 0.312 to 5 mg/plate preincubated for 20 mins before addition in absence of liver S9 mixture; type: toxicity, organism-based; conditions: salmonella enterica subsp. enterica serovar typhimurium; outline: as §2
Salmonella typhimurium [10] = assay: Mutagenic activity in Salmonella typhimurium TA1535 at 0.312 to 5 mg/plate measured after incubation of upside down for 48 hrs in absence of liver S9 mixture; type: toxicity, organism-based; conditions: salmonella enterica subsp. enterica serovar typhimurium; outline: as §1
Salmonella typhimurium [11] = assay: Mutagenic activity in Salmonella typhimurium TA100 at 0.312 to 5 mg/plate preincubated for 20 mins before addition in presence of liver S9 mixture; type: toxicity, organism-based; conditions: salmonella enterica subsp. enterica serovar typhimurium; outline: as §2
Salmonella typhimurium [12] = assay: Mutagenic activity in Salmonella typhimurium TA1537 at 0.312 to 5 mg/plate preincubated for 20 mins before addition in absence of liver S9 mixture; type: toxicity, organism-based; conditions: salmonella enterica subsp. enterica serovar typhimurium; outline: as §2
[13] = Cytotoxicity against human PZ-HPV-7 cells after 3 days MTT assay; type: functional, cell-based; conditions: 72 h; outline: as §3
Salmonella typhimurium [14] = assay: Mutagenic activity in Salmonella typhimurium TA1537 at 0.312 to 5 mg/plate measured after incubation of upside down for 48 hrs in absence of liver S9 mixture; type: toxicity, organism-based; conditions: salmonella enterica subsp. enterica serovar typhimurium; outline: as §1
Salmonella typhimurium [15] = assay: Mutagenic activity in Salmonella typhimurium TA98 at 0.312 to 5 mg/plate measured after incubation of upside down for 48 hrs in absence of liver S9 mixture; type: toxicity, organism-based; conditions: salmonella enterica subsp. enterica serovar typhimurium; outline: as §1
Salmonella typhimurium [16] = assay: Mutagenic activity in Salmonella typhimurium TA102 at 0.312 to 5 mg/plate measured after incubation of upside down for 48 hrs in presence of liver S9 mixture; type: toxicity, organism-based; conditions: salmonella enterica subsp. enterica serovar typhimurium, s9, 48 h; outline: as §1
Salmonella typhimurium [17] = assay: Mutagenic activity in Salmonella typhimurium TA1537 at 0.312 to 5 mg/plate preincubated for 20 mins before addition in presence of liver S9 mixture; type: toxicity, organism-based; conditions: salmonella enterica subsp. enterica serovar typhimurium; outline: as §2
Salmonella typhimurium [18] = assay: Mutagenic activity in Salmonella typhimurium TA1535 at 0.312 to 5 mg/plate preincubated for 20 mins before addition in absence of liver S9 mixture; type: toxicity, organism-based; conditions: salmonella enterica subsp. enterica serovar typhimurium; outline: as §2
Salmonella typhimurium [19] = assay: Mutagenic activity in Salmonella typhimurium TA98 at 0.312 to 5 mg/plate preincubated for 20 mins before addition in absence of liver S9 mixture; type: toxicity, organism-based; conditions: salmonella enterica subsp. enterica serovar typhimurium; outline: as §2
Salmonella typhimurium [20] = assay: Mutagenic activity in Salmonella typhimurium TA1535 at 0.312 to 5 mg/plate measured after incubation of upside down for 48 hrs in presence of liver S9 mixture; type: toxicity, organism-based; conditions: salmonella enterica subsp. enterica serovar typhimurium, s9, 48 h; outline: as §1
HeLa = assay: Cytotoxicity against human HeLa cells after 3 days MTT assay; type: functional, cell-based; conditions: 72 h; outline: as §3
Salmonella typhimurium [21] = assay: Mutagenic activity in Salmonella typhimurium TA1537 at 0.312 to 5 mg/plate measured after incubation of upside down for 48 hrs in presence of liver S9 mixture; type: toxicity, organism-based; conditions: salmonella enterica subsp. enterica serovar typhimurium, s9, 48 h; outline: as §1

| Structure (SMILES) | Activity (Salmonella typhimurium [1]) | Activity (Salmonella typhimurium [2]) | Activity (Salmonella typhimurium [3]) | Activity (Salmonella typhimurium [4]) | Activity (Salmonella typhimurium [5]) | IC50 (NCI-H69) [µg/mL] | IC50 (MCF7) [µg/mL] | Activity (Salmonella typhimurium [6]) | Activity (Salmonella typhimurium [7]) | Activity (Salmonella typhimurium [8]) | Activity (Salmonella typhimurium [9]) | Activity (Salmonella typhimurium [10]) | Activity (Salmonella typhimurium [11]) | Activity (Salmonella typhimurium [12]) | IC50 [13] [µg/mL] | Activity (Salmonella typhimurium [14]) | Activity (Salmonella typhimurium [15]) | Activity (Salmonella typhimurium [16]) | Activity (Salmonella typhimurium [17]) | Activity (Salmonella typhimurium [18]) | further results |
| --- | --- | --- | --- | --- | --- | --- | --- | --- | --- | --- | --- | --- | --- | --- | --- | --- | --- | --- | --- | --- | --- |
| CCC(C)COC(=O)Nc1nc(=O)n([C@@H]2O[C@H](C)[C@@H](O)[C@H]2O)cc1F (stereo partly specified) | Non-toxic | Non-toxic | Non-toxic | Non-toxic | Non-toxic | 370 (≈ 1030 µM) | 120 (≈ 334 µM) | Non-toxic | Non-toxic | Non-toxic | Non-toxic | Non-toxic | Non-toxic | Non-toxic | 250 (≈ 696 µM) | Non-toxic | Non-toxic | Non-toxic | Non-toxic | Non-toxic | Activity (Salmonella typhimurium [19]): Non-toxic; Activity (Salmonella typhimurium [20]): Non-toxic; IC50 (HeLa): 0.09 µg/mL (≈ 0.25 µM); Activity (Salmonella typhimurium [21]): Non-toxic |
| CC(C)CCOC(=O)Nc1nc(=O)n([C@@H]2O[C@H](C)[C@@H](O)[C@H]2O)cc1F | Non-toxic | Non-toxic | Non-toxic | Non-toxic | Non-toxic | 370 (≈ 1030 µM) | 120 (≈ 334 µM) | Non-toxic | Non-toxic | Non-toxic | Non-toxic | Non-toxic | Non-toxic | Non-toxic | 250 (≈ 696 µM) | Non-toxic | Non-toxic | Non-toxic | Non-toxic | Non-toxic | Activity (Salmonella typhimurium [19]): Non-toxic; Activity (Salmonella typhimurium [20]): Non-toxic; IC50 (HeLa): 0.09 µg/mL (≈ 0.25 µM); Activity (Salmonella typhimurium [21]): Non-toxic |
| C[C@H]1O[C@@H](n2cc(F)c(NC(=O)Oc3ccc([N+](=O)[O-])cc3)nc2=O)[C@H](O)[C@@H]1O | Non-toxic | Non-toxic | Non-toxic | Non-toxic | Non-toxic | 100 (≈ 244 µM) | 180 (≈ 439 µM) | Non-toxic | Non-toxic | Non-toxic | Non-toxic | Non-toxic | Non-toxic | Non-toxic | 90 (≈ 219 µM) | Non-toxic | Non-toxic | Non-toxic | Non-toxic | Non-toxic | Activity (Salmonella typhimurium [19]): Non-toxic; Activity (Salmonella typhimurium [20]): Non-toxic; IC50 (HeLa): 0.01 µg/mL (≈ 0.0244 µM); Activity (Salmonella typhimurium [21]): Non-toxic |
| C[C@H]1O[C@@H](n2cc(F)c(NC(=O)Oc3ccc(Cl)cc3)nc2=O)[C@H](O)[C@@H]1O | Non-toxic | Non-toxic | Non-toxic | Non-toxic | Non-toxic | 90 (≈ 225 µM) | 100 (≈ 250 µM) | Non-toxic | Non-toxic | Non-toxic | Non-toxic | Non-toxic | Non-toxic | Non-toxic | 70 (≈ 175 µM) | Non-toxic | Non-toxic | Non-toxic | Non-toxic | Non-toxic | Activity (Salmonella typhimurium [19]): Non-toxic; Activity (Salmonella typhimurium [20]): Non-toxic; IC50 (HeLa): 0.03 µg/mL (≈ 0.075 µM); Activity (Salmonella typhimurium [21]): Non-toxic |
